pIC50: −log10 of the molar value. The source made the active and inactive calls. No cut-off for these calls is given here.
Columns and labels:
[1] = target: T1, DCN1-like protein 1 (Homo sapiens, UniProt Q96GG9); test: Binding affinity to N-terminal His6-tagged recombinant human DCN1 expressed in Escherichia coli BL21-AI assessed as reduction in DCN1-FAM-labelled N-terminal acetylated UBE2M (1 to 12 residues) protein-protein interaction after 30 mins by fluorescence polarization competitive binding assay
[2] = target: T1, DCN1-like protein 1; test: Binding affinity to N-terminal GST tagged recombinant human DCN1 (58 to 259 residues) expressed in Escherichia coli BL21(DE3) assessed as reduction in DCN1-FAM-labelled N-terminal acetylated UBE2M (1 to 21 residues) protein-protein interaction after 30 mins by HTRF assay
[3] = system: SMMC-7721; test: Antiproliferative activity against human SMMC7721 after 72 hrs by MTT assay; format: functional, cell-based; details: SMMC-7721, 72 h
In short: (§1)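 MTT viability assay: cells seeded at 2~5×10^3 per well, exposed to serial dilutions of compound for 72h, then MTT (5 mg/mL in PBS) added for 4h at 37°C. Formazan dissolved in DMSO and read at 490nm. IC50 reported as mean ± SD of three independent experiments.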

[4] = system: PC-3; test: Antiproliferative activity against human PC3 after 72 hrs by MTT assay; format: functional, cell-based; details: PC-3, 72 h; in short: as §1
[5] = system: MCF7; test: Antiproliferative activity against human MCF7 after 72 hrs by MTT assay; format: functional, cell-based; details: MCF7, 72 h; in short: as §1
[6] = system: KYSE-70 cell line; test: Antiproliferative activity against human KYSE-70 after 72 hrs by MTT assay; format: functional, cell-based; details: KYSE-70, 72 h; in short: as §1
[7] = system: PC-9; test: Antiproliferative activity against human PC9 by MTT assay; format: functional, cell-based; in short: as §1
[8] = target: DCN1-like protein 1/NEDD8-conjugating enzyme Ubc12 (Homo sapiens) (UniProt Q96GG9+P61081); test: Inhibition of DCN1-UBE2M protein-protein interaction in human NCI-H1975 cells assessed as stabilization of DCN1 at 10 uM incubated for 5 hrs at 53 degC by cellular thermal shift assay; format: cell-based
In short: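 H1975 cells exposed to 10µM compound or 1‰ DMSO for 3-5h (5h in legend), collected, aliquoted and heated 10 min across 43–61°C. Cells lysed by three liquid-nitrogen freeze-thaw cycles and centrifuged at 12,000×g for 20 min. Soluble DCN1 in supernatant quantified by Western blot band intensity; at least three experiments.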

T1 sequence (Q96GG9 whole entry, the tested form may be a part): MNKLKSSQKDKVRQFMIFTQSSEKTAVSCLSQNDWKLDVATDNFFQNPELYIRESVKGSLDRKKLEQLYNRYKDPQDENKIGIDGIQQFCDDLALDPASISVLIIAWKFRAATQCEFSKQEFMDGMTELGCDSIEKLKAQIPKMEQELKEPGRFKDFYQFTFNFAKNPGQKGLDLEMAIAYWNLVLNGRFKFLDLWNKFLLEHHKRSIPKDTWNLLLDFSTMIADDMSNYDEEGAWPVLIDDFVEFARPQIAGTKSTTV
Sequence of DCN1-like protein 1/NEDD8-conjugating enzyme Ubc12 (Homo sapiens) (P61081 whole entry, looked up): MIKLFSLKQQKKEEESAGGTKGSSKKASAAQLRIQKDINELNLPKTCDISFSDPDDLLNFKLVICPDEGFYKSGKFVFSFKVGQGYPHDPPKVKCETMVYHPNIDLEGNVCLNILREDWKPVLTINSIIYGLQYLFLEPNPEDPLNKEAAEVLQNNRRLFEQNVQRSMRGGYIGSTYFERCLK
Sequence of DCN1-like protein 1/NEDD8-conjugating enzyme Ubc12 (Homo sapiens) (Q96GG9 whole entry, looked up): as the sequence (Q96GG9 whole entry, the tested form may be a part) above

Compound | pIC50 [1] | pIC50 [2] | pIC50 [3] | pIC50 [4] | pIC50 [5] | pIC50 [7] | inhibition [8] | pIC50 [6]
C#CCSc1nc(Sc2nnnn2C)c(C#N)c(-c2ccc(C(C)C)cc2)n1 | 5.96 | 6.43 | – | – | – | – | – | –
C#CCSc1nc(Sc2nnnn2C)c(C#N)c(-c2ccc[nH]2)n1 | < 4.70 | < 5.00 | – | – | – | – | – | –
N#Cc1c(Sc2nccs2)nc(SCc2cn(Cc3ccccc3)nn2)nc1-c1ccc(Cl)cc1 | < 5.00 | < 5.00 | – | – | – | – | – | –
C=CC(=O)Nc1ccccc1CN(C(=O)Nc1cccc(C(F)(F)F)c1)C1CCN(C(C)CCC)CC1 (centres undefined) | – | – | 4.79 | 4.60 | 4.99 | 5.25 | – | 4.75
C#CCSc1nc(Sc2nnnn2CCN(C)C)c(C#N)c(-c2cccc(Cl)c2)n1 | 6.97 | 6.42 | 5.06 | 5.45 | 5.39 | 5.19 | – | 5.27
C=CCSc1nc(Sc2nccs2)c(C#N)c(-c2ccc(Cl)cc2)n1 | < 5.00 | < 5.00 | – | – | – | – | – | –
C#CCSc1nc(Sc2nnnn2C)c(C#N)c(-c2c[nH]c3ccccc23)n1 | < 4.70 | < 5.00 | – | – | – | – | – | –
C#CCSc1nc(Sc2nnnn2CCN(C)C)c(C#N)c(-c2ccc(Cl)c(Cl)c2)n1 | 6.41 | 6.76 | – | – | – | – | – | –
C#CCSc1nc(Sc2nnnn2C)c(C#N)c(-c2cccc(Cl)c2)n1 | 6.19 | 6.54 | – | – | – | – | – | –
C#CCSc1nc(Sc2nnnn2CCN(C)C)c(C#N)c(-c2ccc(C)cc2)n1 | 6.96 | 6.92 | – | – | – | – | – | –
C#CCSc1nc(Sc2nnnn2C)c(C#N)c(-c2cccs2)n1 | < 4.70 | < 5.00 | – | – | – | – | – | –
C#CCSc1nc(Sc2nnnn2C)c(C#N)c(-c2ccc3oc(=O)ccc3c2)n1 | 5.90 | 6.09 | – | – | – | – | – | –
C#CCSc1nc(Sc2nccs2)c(C#N)c(-c2ccncc2)n1 | 5.83 | 5.97 | – | – | – | – | – | –
C#CCSc1nc(Sc2nnnn2C)c(C#N)c(-c2ccc(Cl)cc2)n1 | 7.11 | 6.99 | – | – | – | – | – | –
C#CCSc1nc(Sc2nnnn2C)c(C#N)c(-c2ccc(Cl)c(Cl)c2)n1 | 6.03 | 6.47 | – | – | – | – | – | –
CCCSc1nc(Sc2nccs2)c(C#N)c(-c2ccc(Cl)cc2)n1 | < 5.00 | < 5.00 | – | – | – | – | – | –
C#CCSc1nc(Sc2nccs2)c(C#N)c(-c2ccc[nH]2)n1 | < 4.70 | < 5.00 | < 4.70 | < 4.70 | < 4.70 | < 4.70 | – | < 4.70
C#CCSc1nc(Sc2nnnn2CCN(C)C)c(C#N)c(-c2ccc3oc(=O)ccc3c2)n1 | 6.18 | 6.09 | – | – | – | – | – | –
C#CCSc1nc(Sc2nnnn2CCN(C)C)c(C#N)c(-c2ccc(Cl)cc2)n1 | 7.20 | 6.91 | 5.13 | 5.14 | 5.21 | 5.28 | – | 5.18

Now from value to compound, other results behind:

pIC50 [1] | pIC50 [2] | pIC50 [3] | pIC50 [4] | pIC50 [5] | pIC50 [7] | inhibition [8] | Compound | pIC50 [6]
6.44 | 6.60 | – | – | – | – | – | C#CCSc1nc(Sc2nnnn2C)c(C#N)c(-c2cc(OC)c(OC)c(OC)c2)n1 | –
< 4.70 | < 4.70 | – | – | – | – | – | C#CCSc1nc(Sc2nnnn2C)c(C#N)c(-c2ccccc2)n1 | –
< 5.00 | < 5.00 | – | – | – | – | – | C#CCSc1nc(Nc2nnnn2C)c(C#N)c(-c2cc(OC)c(OC)c(OC)c2)n1 | –
5.91 | < 5.30 | < 4.70 | < 4.70 | < 4.70 | < 4.70 | – | C#CCSc1nc(Sc2nc[nH]n2)c(C#N)c(-c2cc(OC)c(OC)c(OC)c2)n1 | < 4.70
6.82 | 6.87 | – | – | – | – | – | C#CCSc1nc(Sc2nnc(C)s2)c(C#N)c(-c2cc(OC)c(OC)c(OC)c2)n1 | –
6.10 | 6.69 | – | – | – | – | – | C#CCSc1nc(Sc2nccs2)c(C#N)c(-c2ccc3oc(=O)ccc3c2)n1 | –
6.09 | 6.97 | – | – | – | – | – | C#CCSc1nc(Sc2nnc(N)s2)c(C#N)c(-c2cc(OC)c(OC)c(OC)c2)n1 | –
< 5.00 | < 5.60 | < 4.70 | < 5.00 | < 5.00 | < 4.70 | – | C#CCSc1nc(Sc2ccccn2)c(C#N)c(-c2cc(OC)c(OC)c(OC)c2)n1 | < 5.00
< 5.00 | < 5.30 | < 4.70 | < 4.70 | < 4.70 | < 4.70 | – | C#CCSc1nc(Sc2nc3ccccc3s2)c(C#N)c(-c2cc(OC)c(OC)c(OC)c2)n1 | < 4.70
7.44 | 7.02 | 5.22 | 5.44 | 5.49 | 5.38 | – | C#CCSc1nc(Sc2nccs2)c(C#N)c(-c2ccc(Cl)cc2)n1 | 5.27
6.23 | 6.70 | – | – | – | – | – | C#CCSc1nc(Sc2nnnn2CCN(C)C)c(C#N)c(-c2cc(OC)c(OC)c(OC)c2)n1 | –
< 5.00 | < 5.00 | – | – | – | – | – | C#CCSc1nc(Nc2cccc(C(F)(F)F)c2)c(C#N)c(-c2cc(OC)c(OC)c(OC)c2)n1 | –
5.50 | 5.99 | – | – | – | – | – | C#CCSc1nc(Sc2nnnn2C)c(C#N)c(-c2cccc(OC)c2)n1 | –
6.71 | 7.18 | – | – | – | – | – | C#CCSc1nc(Sc2ccc(N)s2)c(C#N)c(-c2cc(OC)c(OC)c(OC)c2)n1 | –
6.85 | 7.11 | – | – | – | – | – | C#CCSc1nc(Sc2nccs2)c(C#N)c(-c2cc(OC)c(OC)c(OC)c2)n1 | –
< 5.00 | < 5.00 | – | – | – | – | – | C#CCSc1nc(Nc2ccc(OC)cc2)c(C#N)c(-c2cc(OC)c(OC)c(OC)c2)n1 | –
< 5.00 | < 5.30 | – | – | – | – | – | C#CCSc1nc(-c2cc(OC)c(OC)c(OC)c2)c(C#N)c(N2CCNCC2)n1 | –
6.44 | 6.85 | – | – | – | – | – | C#CCSc1nc(Sc2nccs2)c(C#N)c(-c2cccc(Cl)c2)n1 | –
< 5.00 | < 5.00 | – | – | – | – | – | C#CCSc1nc(-c2cc(OC)c(OC)c(OC)c2)c(C#N)c(N2CCOCC2)n1 | –
< 5.00 | < 5.00 | < 4.70 | < 4.70 | < 4.70 | < 4.70 | – | C#CCSc1nc(Sc2nc(C)c(C)s2)c(C#N)c(-c2cc(OC)c(OC)c(OC)c2)n1 | < 4.70
< 5.00 | < 5.30 | – | – | – | – | – | C#CCSc1nc(-c2cc(OC)c(OC)c(OC)c2)c(C#N)c(N2CCSCC2)n1 | –
< 5.00 | < 5.00 | < 4.70 | < 4.70 | < 4.70 | < 4.70 | inactive | C#CCSc1nc(Sc2nc(C)cs2)c(C#N)c(-c2cc(OC)c(OC)c(OC)c2)n1 | < 4.70
< 5.00 | < 5.60 | – | – | – | – | – | C#CCSc1nc(Sc2nccn2C)c(C#N)c(-c2cc(OC)c(OC)c(OC)c2)n1 | –
< 5.00 | < 5.30 | – | – | – | – | – | C#CCSc1nc(-c2cc(OC)c(OC)c(OC)c2)c(C#N)c(N2CCCCC2)n1 | –
7.20 | 6.95 | – | – | – | – | – | C#CCSc1nc(Sc2nccs2)c(C#N)c(-c2ccc(Cl)c(Cl)c2)n1 | –
6.26 | 6.72 | 5.40 | 5.07 | 4.93 | 4.92 | – | C#CCSc1nc(Sc2nccs2)c(C#N)c(-c2ccc(Br)cc2)n1 | 4.96

— ChEMBL document CHEMBL4396897, “Potent 5-Cyano-6-phenyl-pyrimidin-Based Derivatives Targeting DCN1-UBE2M Interaction” (J Med Chem, 2019)
